Experimental data pooled from the literature.
Lines come from different studies, so protocols differ.
MAP4K3: Mitogen-activated protein kinase kinase kinase kinase 3 (MAP4K3, Homo sapiens, UniProt Q8IVH8)
ADORA1: Adenosine receptor A1 (ADORA1, Homo sapiens, UniProt P30542)
OTUD6B: Deubiquitinase OTUD6B (OTUD6B, Homo sapiens, UniProt Q8N6M0)
USP5: Ubiquitin carboxyl-terminal hydrolase 5 (USP5, Homo sapiens, UniProt P45974)
TACR3: Neuromedin-K receptor (TACR3, Homo sapiens, UniProt P29371)

For `C#Cc1n[nH]c2c(-c3cn([C@@H](C)c4ccccn4)c(=O)[nH]c3=O)cc(F)cc12`, the inhibition was -2.5% (MAP4K3; enzyme activity, inhibitor; 0.1 µM).
For `OC[C@@]12C[C@@H]1[C@@H](n1cnc3c(NC(C4CCCC4)C4CCCC4)nc(Cl)cc31)[C@H](O)[C@@H]2O`, the inhibition was 11% (ADORA1; ligand displacement, radioligand; 10 µM).
For `N=C(N)c1ccc2cc(OC(=O)c3ccc(N=C(N)N)cc3)ccc2c1`, the inhibition was 9% (OTUD6B; enzyme activity, inhibitor; 10 µM).
`Cn1c(=O)c2ncnnc2n(C)c1=O` has an inhibition of 98% (USP5; enzyme activity, inhibitor; 17 µM).
`COCCN(CCOC)C(=O)[C@@]12C[C@@H]1[C@@H](n1cnc3c(NC(C4CC4)C4CC4)nc(Cl)nc31)[C@H](O)[C@@H]2O` has an inhibition of 34% (ADORA1; ligand displacement, radioligand; 10 µM).
The inhibition of `CCOC(=O)c1ccc(OC(=O)CCCCCNC(=N)N)cc1` is reported as 3% (OTUD6B; enzyme activity, inhibitor; 10 µM).
`C[C@H](C(=O)N[C@H]1COc2ccccc2[C@@H]1S(C)(=O)=O)c1ccc(F)cc1` gave an inhibition of -11% (TACR3; cell-free assay; 10 µM).
With `COc1cc(Nc2ncc(F)c(Nc3ccc4c(n3)NC(=O)C(C)(C)O4)n2)cc(OC)c1OC` the inhibition was 0% (Serine/threonine-protein kinase 32C (STK32C, Homo sapiens, UniProt Q86UX6); binding, competition with immobilised ligand; 10 µM).
`C#Cc1n[nH]c2c(-c3cn([C@@H](C)c4ccccc4)c(=O)[nH]c3=O)cc(F)cc12` has an inhibition of -1.9% (MAP4K3; enzyme activity, inhibitor; 0.1 µM).
`CN(C)C(=O)COC(=O)Cc1ccc(OC(=O)c2ccc(NC(=N)N)cc2)cc1` gave an inhibition of 1% (USP5; enzyme activity, inhibitor; 10 µM).
`c1ccc(C(NCCNC(c2ccccc2)c2ccccc2)c2ccccc2)cc1` has an inhibition of 61% (TACR3; cell-free assay; 10 µM).
The inhibition of `Cn1cc(-c2cc(F)cc(N3CCn4c(cc5c4CCCC5)C3=O)c2CO)cc(Nc2ccc(N3CCN(C4COC4)CC3)cn2)c1=O` is reported as 14% (Inhibitor of nuclear factor kappa-B kinase subunit alpha (CHUK, Homo sapiens, UniProt O15111); enzyme activity, inhibitor; 0.1 µM).
For `CNC(=O)[C@H](Cc1ccccc1)NC(=O)[C@H](CC(C)C)[C@H](CSc1cccs1)C(=O)NO`, the inhibition was 4% (Matrilysin (MMP7, Homo sapiens, UniProt P09237); enzyme activity, inhibitor; 100 pM).
With `O[C@H]1[C@H](n2cnc3c(NC(C4CCCCC4)C4CCCCC4)nc(Cl)nc32)[C@H]2C[C@@]2(CF)[C@H]1O` the inhibition was 47% (ADORA1; ligand displacement, radioligand; 10 µM).
For `CCN(CC)CCCC[C@H](NC(=O)[C@H](CC(C)C)NC(=O)[C@H](C)NC(=O)[C@H](Cc1ccccc1)NC(=O)c1ccc(C(C)(C)C)cc1)C(=O)N[C@@H](CO)C(=O)OC`, the inhibition was 8% (TACR3; ligand displacement, radioligand; 10 µM).
